Assay results from ChEMBL document CHEMBL1135850, “P1 Phenethyl peptide boronic acid inhibitors of HCV NS3 protease” (Bioorg Med Chem Lett, 2002).
pIC50, pKi: −log10 of the molar value. Peptide text beside a SMILES is read from it. * marks the point of attachment. X3 = CC1(C)[C@@H]2C[C@H]3OB([C@H](CCc4cccc(C(F)(F)F)c4)N*)O[C@@]3(C)[C@H]1C2; X4 = CC1(C)[C@@H]2C[C@H]3OB([C@H](CCc4cccc(F)c4)N*)O[C@@]3(C)[C@H]1C2; X1 = CC1(C)[C@@H]2C[C@H]3OB([C@H](CCc4ccccc4F)N*)O[C@@]3(C)[C@H]1C2; X6 = CC1(C)[C@@H]2C[C@H]3OB([C@H](CCCc4ccccc4)N*)O[C@@]3(C)[C@H]1C2; X15 = CC1(C)[C@@H]2C[C@H]3OB([C@H](Cc4ccccc4)N*)O[C@@]3(C)[C@H]1C2; X12 = CC(C)CC[C@H](N*)B1O[C@@H]2C[C@@H]3C[C@@H](C3(C)C)[C@]2(C)O1; X9 = CC1(C)[C@@H]2C[C@H]3OB([C@@H](N*)c4ccccc4)O[C@@]3(C)[C@H]1C2; X11 = CCCCCC[C@H](N*)B1O[C@@H]2C[C@@H]3C[C@@H](C3(C)C)[C@]2(C)O1; X13 = CCCCC[C@H](N*)B1O[C@@H]2C[C@@H]3C[C@@H](C3(C)C)[C@]2(C)O1; X14 = CCCC[C@H](N*)B1O[C@@H]2C[C@@H]3C[C@@H](C3(C)C)[C@]2(C)O1

These compounds were tested against T1, Neutrophil elastase (Homo sapiens, UniProt P08246) (assay: Inhibitory concentration against Human leukocyte Elastase).
T1 sequence (P08246 whole entry): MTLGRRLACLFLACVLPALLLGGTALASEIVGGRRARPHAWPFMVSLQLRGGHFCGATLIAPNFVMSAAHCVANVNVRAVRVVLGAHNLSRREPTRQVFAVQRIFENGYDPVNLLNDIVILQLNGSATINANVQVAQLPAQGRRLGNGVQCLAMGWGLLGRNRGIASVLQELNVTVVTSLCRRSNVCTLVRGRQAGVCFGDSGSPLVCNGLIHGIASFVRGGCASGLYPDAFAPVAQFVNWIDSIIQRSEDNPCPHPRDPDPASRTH
Procedure, shortened: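 Human neutrophil elastase (stock 1 mg/mL in PBS with 10% glycerol) with MeO-Suc-Ala-Ala-Pro-Val-p-nitroanilide substrate in PBS at room temperature, DMSO ≤2%. Inhibitors were tested as pinanediol esters. Substrate hydrolysis was followed at 405 nm to derive kinetic parameters.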

Row | pIC50 | SMILES
1 | 6.10 | CC(C)[C@H](NC(=O)[C@H](CCC(=O)O)NC(=O)[C@@H](N)CC(=O)O)C(=O)N[C@H](C(=O)N1CCC[C@@H]1C(=O)N[C@@H](CCc1ccc(F)cc1)B1O[C@@H]2C[C@@H]3C[C@@H](C3(C)C)[C@]2(C)O1)C(C)C
2 | 5.24 | Cc1cccc(CC[C@H](NC(=O)[C@H]2CCCN2C(=O)[C@@H](NC(=O)[C@@H](NC(=O)[C@H](CCC(=O)O)NC(=O)[C@@H](N)CC(=O)O)C(C)C)C(C)C)B2O[C@@H]3C[C@@H]4C[C@@H](C4(C)C)[C@]3(C)O2)c1

The next lines start with the compound.

Row | SMILES | pIC50
3 | CC(C)CCC[C@H](NC(=O)[C@H]1CCCN1C(=O)[C@@H](NC(=O)[C@@H](NC(=O)[C@H](CCC(=O)O)NC(=O)[C@@H](N)CC(=O)O)C(C)C)C(C)C)B1O[C@@H]2C[C@@H]3C[C@@H](C3(C)C)[C@]2(C)O1 | 5.14
4 | CC(C)[C@H](NC(=O)[C@H](CCC(=O)O)NC(=O)[C@@H](N)CC(=O)O)C(=O)N[C@H](C(=O)N1CCC[C@@H]1C(=O)N[C@@H](CCc1ccc(-c2ccccc2)cc1)B1O[C@@H]2C[C@@H]3C[C@@H](C3(C)C)[C@]2(C)O1)C(C)C | 6.05

The compounds below were run against NS3 (Hepatitis C virus, UniProt A3EZJ3) (assay: Binding affinity against Hepatitis C virus NS3 protease).
Set-up: species or system Hepacivirus hominis
Procedure, shortened: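 Continuous fluorescence assay with 4 nM NS3 protease plus NS4A cofactor peptide, in 50 mM Tris pH 7.0, 5 mM DTT, 50% glycerol, 2% CHAPS. Serially diluted inhibitors, given as boronic acid pinanediol esters, were preincubated with enzyme for 15 min. The reaction was started with the FRET ester substrate Ac-DED(EDANS)EEAbuψ[COO]ASK(DABCYL)-NH2 at ambient temperature and read at excitation 360 nm, emission 530 nm.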

Row | pKi | SMILES
5 | 8.22 | CC(C)[C@H](NC(=O)[C@H](CCC(=O)O)NC(=O)[C@@H](N)CC(=O)O)C(=O)N[C@H](C(=O)N1CCC[C@H]1C(=O)N[C@@H](CCc1ccc(F)cc1)B1O[C@@H]2C[C@@H]3C[C@@H](C3(C)C)[C@]2(C)O1)C(C)C
6 | 8.10 | CC(C)[C@H](NC(=O)[C@H](CCC(=O)O)NC(=O)[C@@H](N)CC(=O)O)C(=O)N[C@H](C(=O)N1CCC[C@H]1C(=O)N[C@@H](CCc1ccccc1)B1O[C@@H]2C[C@@H]3C[C@@H](C3(C)C)[C@]2(C)O1)C(C)C
7 | 7.47 | Cc1cccc(CC[C@H](NC(=O)[C@@H]2CCCN2C(=O)[C@@H](NC(=O)[C@@H](NC(=O)[C@H](CCC(=O)O)NC(=O)[C@@H](N)CC(=O)O)C(C)C)C(C)C)B2O[C@@H]3C[C@@H]4C[C@@H](C4(C)C)[C@]3(C)O2)c1
8 | 8.10 | CC(C)[C@H](NC(=O)[C@H](CCC(=O)O)NC(=O)[C@@H](N)CC(=O)O)C(=O)N[C@H](C(=O)N1CCC[C@H]1C(=O)N[C@@H](CCc1ccc(O)cc1)B1O[C@@H]2C[C@@H]3C[C@@H](C3(C)C)[C@]2(C)O1)C(C)C
9 | 8.70 | CC(C)[C@H](NC(=O)[C@H](CCC(=O)O)NC(=O)[C@@H](N)CC(=O)O)C(=O)N[C@H](C(=O)N1CCC[C@H]1C(=O)N[C@@H](CCc1ccc(Cl)cc1)B1O[C@@H]2C[C@@H]3C[C@@H](C3(C)C)[C@]2(C)O1)C(C)C
10 | 7.77 | Cc1ccc(CC[C@H](NC(=O)[C@@H]2CCCN2C(=O)[C@@H](NC(=O)[C@@H](NC(=O)[C@H](CCC(=O)O)NC(=O)[C@@H](N)CC(=O)O)C(C)C)C(C)C)B2O[C@@H]3C[C@@H]4C[C@@H](C4(C)C)[C@]3(C)O2)cc1
11 | 7.74 | CC(C)[C@H](NC(=O)[C@H](CCC(=O)O)NC(=O)[C@@H](N)CC(=O)O)C(=O)N[C@H](C(=O)N1CCC[C@H]1C(=O)N[C@@H](CCc1ccccc1F)B1O[C@@H]2C[C@@H]3C[C@@H](C3(C)C)[C@]2(C)O1)C(C)C (H-DEVVP-X1)
12 | 7.60 | CC(C)[C@H](NC(=O)[C@H](CCC(=O)O)NC(=O)[C@@H](N)CC(=O)O)C(=O)N[C@H](C(=O)N1CCC[C@H]1C(=O)N[C@@H](CCc1cccc(C(F)(F)F)c1)B1O[C@@H]2C[C@@H]3C[C@@H](C3(C)C)[C@]2(C)O1)C(C)C (H-DEVVP-X3)
13 | 8.05 | CC(C)[C@H](NC(=O)[C@H](CCC(=O)O)NC(=O)[C@@H](N)CC(=O)O)C(=O)N[C@H](C(=O)N1CCC[C@H]1C(=O)N[C@@H](CCc1cccc(F)c1)B1O[C@@H]2C[C@@H]3C[C@@H](C3(C)C)[C@]2(C)O1)C(C)C (H-DEVVP-X4)

Further lines, the compound ahead of its results:

Row | SMILES | pKi
14 | COc1ccc(CC[C@H](NC(=O)[C@@H]2CCCN2C(=O)[C@@H](NC(=O)[C@@H](NC(=O)[C@H](CCC(=O)O)NC(=O)[C@@H](N)CC(=O)O)C(C)C)C(C)C)B2O[C@@H]3C[C@@H]4C[C@@H](C4(C)C)[C@]3(C)O2)cc1 | 8.52
15 | CC(C)[C@H](NC(=O)[C@H](CCC(=O)O)NC(=O)[C@@H](N)CC(=O)O)C(=O)N[C@H](C(=O)N1CCC[C@H]1C(=O)N[C@@H](CCc1ccc(C(F)(F)F)cc1)B1O[C@@H]2C[C@@H]3C[C@@H](C3(C)C)[C@]2(C)O1)C(C)C | 8.70
16 | CC(C)[C@H](NC(=O)[C@H](CCC(=O)O)NC(=O)[C@@H](N)CC(=O)O)C(=O)N[C@H](C(=O)N1CCC[C@H]1C(=O)N[C@@H](CCc1ccc(C2CCCCC2)cc1)B1O[C@@H]2C[C@@H]3C[C@@H](C3(C)C)[C@]2(C)O1)C(C)C | 8.52
17 | CC(C)[C@H](NC(=O)[C@H](CCC(=O)O)NC(=O)[C@@H](N)CC(=O)O)C(=O)N[C@H](C(=O)N1CCC[C@H]1C(=O)N[C@@H](CCc1ccc(Br)cc1)B1O[C@@H]2C[C@@H]3C[C@@H](C3(C)C)[C@]2(C)O1)C(C)C | 8.40
18 | CC(C)c1ccc(CC[C@H](NC(=O)[C@@H]2CCCN2C(=O)[C@@H](NC(=O)[C@@H](NC(=O)[C@H](CCC(=O)O)NC(=O)[C@@H](N)CC(=O)O)C(C)C)C(C)C)B2O[C@@H]3C[C@@H]4C[C@@H](C4(C)C)[C@]3(C)O2)cc1 | 8.30
19 | CC(C)CCC[C@H](NC(=O)[C@@H]1CCCN1C(=O)[C@@H](NC(=O)[C@@H](NC(=O)[C@H](CCC(=O)O)NC(=O)[C@@H](N)CC(=O)O)C(C)C)C(C)C)B1O[C@@H]2C[C@@H]3C[C@@H](C3(C)C)[C@]2(C)O1 | 8.15
20 | CC(C)[C@H](NC(=O)[C@H](CCC(=O)O)NC(=O)[C@@H](N)CC(=O)O)C(=O)N[C@H](C(=O)N1CCC[C@H]1C(=O)N[C@@H](CCc1ccc(C(C)(C)C)cc1)B1O[C@@H]2C[C@@H]3C[C@@H](C3(C)C)[C@]2(C)O1)C(C)C | 8.52
21 | CC(C)[C@H](NC(=O)[C@H](CCC(=O)O)NC(=O)[C@@H](N)CC(=O)O)C(=O)N[C@H](C(=O)N1CCC[C@H]1C(=O)N[C@@H](CCc1ccc(Oc2ccccc2)cc1)B1O[C@@H]2C[C@@H]3C[C@@H](C3(C)C)[C@]2(C)O1)C(C)C | 8.52
22 | CC(C)[C@H](NC(=O)[C@H](CCC(=O)O)NC(=O)[C@@H](N)CC(=O)O)C(=O)N[C@H](C(=O)N1CCC[C@H]1C(=O)N[C@@H](CCCCc1ccccc1)B1O[C@@H]2C[C@@H]3C[C@@H](C3(C)C)[C@]2(C)O1)C(C)C | 8.00
23 | CC[C@H](NC(=O)[C@@H]1CCCN1C(=O)[C@@H](NC(=O)[C@@H](NC(=O)[C@H](CCC(=O)O)NC(=O)[C@@H](N)CC(=O)O)C(C)C)C(C)C)B1O[C@@H]2C[C@@H]3C[C@@H](C3(C)C)[C@]2(C)O1 | 8.10
24 | CC(C)[C@H](NC(=O)[C@H](CCC(=O)O)NC(=O)[C@@H](N)CC(=O)O)C(=O)N[C@H](C(=O)N1CCC[C@H]1C(=O)N[C@@H](CCc1ccc(-c2ccccc2)cc1)B1O[C@@H]2C[C@@H]3C[C@@H](C3(C)C)[C@]2(C)O1)C(C)C | 8.15
25 | CC(C)C[C@H](NC(=O)[C@@H]1CCCN1C(=O)[C@@H](NC(=O)[C@@H](NC(=O)[C@H](CCC(=O)O)NC(=O)[C@@H](N)CC(=O)O)C(C)C)C(C)C)B1O[C@@H]2C[C@@H]3C[C@@H](C3(C)C)[C@]2(C)O1 | 8.10
26 | CC(C)[C@H](NC(=O)[C@H](CCC(=O)O)NC(=O)[C@@H](N)CC(=O)O)C(=O)N[C@H](C(=O)N1CCC[C@H]1C(=O)N[C@@H](CCCc1ccccc1)B1O[C@@H]2C[C@@H]3C[C@@H](C3(C)C)[C@]2(C)O1)C(C)C (H-DEVVP-X6) | 6.70
27 | CC(C)[C@H](NC(=O)[C@H](CCC(=O)O)NC(=O)[C@@H](N)CC(=O)O)C(=O)N[C@H](C(=O)N1CCC[C@H]1C(=O)N[C@H](B1O[C@@H]2C[C@@H]3C[C@@H](C3(C)C)[C@]2(C)O1)c1ccccc1)C(C)C (H-DEVVP-X9) | 6.05
28 | CCCCCC[C@H](NC(=O)[C@@H]1CCCN1C(=O)[C@@H](NC(=O)[C@@H](NC(=O)[C@H](CCC(=O)O)NC(=O)[C@@H](N)CC(=O)O)C(C)C)C(C)C)B1O[C@@H]2C[C@@H]3C[C@@H](C3(C)C)[C@]2(C)O1 (H-DEVVP-X11) | 7.89
29 | CC(C)CC[C@H](NC(=O)[C@@H]1CCCN1C(=O)[C@@H](NC(=O)[C@@H](NC(=O)[C@H](CCC(=O)O)NC(=O)[C@@H](N)CC(=O)O)C(C)C)C(C)C)B1O[C@@H]2C[C@@H]3C[C@@H](C3(C)C)[C@]2(C)O1 (H-DEVVP-X12) | 7.41
30 | CCCCC[C@H](NC(=O)[C@@H]1CCCN1C(=O)[C@@H](NC(=O)[C@@H](NC(=O)[C@H](CCC(=O)O)NC(=O)[C@@H](N)CC(=O)O)C(C)C)C(C)C)B1O[C@@H]2C[C@@H]3C[C@@H](C3(C)C)[C@]2(C)O1 (H-DEVVP-X13) | 7.92
31 | CCCC[C@H](NC(=O)[C@@H]1CCCN1C(=O)[C@@H](NC(=O)[C@@H](NC(=O)[C@H](CCC(=O)O)NC(=O)[C@@H](N)CC(=O)O)C(C)C)C(C)C)B1O[C@@H]2C[C@@H]3C[C@@H](C3(C)C)[C@]2(C)O1 (H-DEVVP-X14) | 7.96
32 | CC(C)[C@H](NC(=O)[C@H](CCC(=O)O)NC(=O)[C@@H](N)CC(=O)O)C(=O)N[C@H](C(=O)N1CCC[C@H]1C(=O)N[C@@H](Cc1ccccc1)B1O[C@@H]2C[C@@H]3C[C@@H](C3(C)C)[C@]2(C)O1)C(C)C (H-DEVVP-X15) | 6.30
